{"data": "Assay results pooled from the literature", "target": "Mitogen-activated protein kinase kinase kinase kinase 5 (MAP4K5, Homo sapiens, UniProt Q9Y4K4)", "note": "Protocols differ between the studies behind these lines."}
{"Structure (SMILES)": "CCS(=O)(=O)c1cc2cc(C[C@](O)(CC(C)(C)c3ccc(F)cc3C(N)=O)C(F)(F)F)[nH]c2cn1", "test": "cell-free assay, competition with immobilised ligand", "conditions": "1 µM", "remaining binding": "100%"}
{"Structure (SMILES)": "COc1cnc(Nc2cccc(S(N)(=O)=O)c2)nc1N1CCN(c2ccccc2)C(=O)C1", "test": "binding, competition with immobilised ligand", "conditions": "1 µM", "remaining binding": "100%"}
{"Structure (SMILES)": "CN(C)c1nccc(-c2cnn3ncccc23)n1", "test": "binding", "conditions": "1 µM", "remaining binding": "88%"}
{"Structure (SMILES)": "COc1ncc2cc3ccccc3nc2c1C#N", "test": "cell-free assay, competition with immobilised ligand", "conditions": "5 µM", "remaining binding": "95%"}
{"Structure (SMILES)": "Cc1cnn2ncc(-c3ccnc(N(C)C)n3)c2c1", "test": "binding", "conditions": "1 µM", "remaining binding": "67%"}
{"Structure (SMILES)": "Cc1cnc(Nc2ccc(C(=O)N3CCC(N4CCCC4)CC3)cc2)nc1-c1cc2ccccc2s1", "test": "binding, competition with immobilised ligand", "conditions": "1 µM", "remaining binding": "51%"}
{"Structure (SMILES)": "O=c1nc(-c2ccccn2)sc2ccccc12", "test": "binding, competition with immobilised ligand", "conditions": "1 µM", "remaining binding": "100%"}
{"Structure (SMILES)": "O=C(c1ccc(Nc2nccc(-c3cc4ccccc4s3)n2)cc1)N1CCC(N2CCCC2)CC1", "test": "binding, competition with immobilised ligand", "conditions": "1 µM", "remaining binding": "100%"}
{"Structure (SMILES)": "CN(CCCC(F)(F)F)c1nccc(-c2cnn3ncccc23)n1", "test": "binding", "conditions": "1 µM", "remaining binding": "100%"}
{"Structure (SMILES)": "CNC(=O)c1ccc(Nc2ncc(C(F)(F)F)c(NCc3nccnc3N(C)S(C)(=O)=O)n2)cc1", "test": "cell-free assay, competition with immobilised ligand", "conditions": "0.1 µM", "remaining binding": "100%"}
{"Structure (SMILES)": "N[C@H]1CCN(c2nccc(-c3cnn4ncccc34)n2)C1", "test": "binding", "conditions": "1 µM", "remaining binding": "100%"}
{"Structure (SMILES)": "c1cncc(-c2cccc(Nc3nccc(NC4CCCCC4)n3)c2)c1", "test": "binding, competition with immobilised ligand", "conditions": "10 µM", "remaining binding": "91%"}
{"Structure (SMILES)": "F[C@@H]1CCN(c2nccc(-c3cnn4ncccc34)n2)C1", "test": "binding", "conditions": "1 µM", "remaining binding": "79%"}
{"Structure (SMILES)": "O=C(N1CCS(=O)(=O)CC1)N1C[C@H](c2ccc(OC(F)(F)F)cc2)C[C@H](c2nc(C3CC3)no2)C1", "test": "cell-free assay, competition with immobilised ligand", "conditions": "1 µM", "remaining binding": "100%"}
{"Structure (SMILES)": "C[C@H]1CCN(c2nccc(-c3cnn4ncccc34)n2)C1", "test": "binding", "conditions": "1 µM", "remaining binding": "90%"}
{"Structure (SMILES)": "O=C(NCCCN1CCOCC1)c1ccc(Nc2nccc(-c3cc4ccccc4s3)n2)cc1", "test": "binding, competition with immobilised ligand", "conditions": "1 µM", "remaining binding": "82%"}
{"Structure (SMILES)": "CN(c1ccnc(CNc2nc(Nc3ccc4c(c3)CC(=O)N4)ncc2C(F)(F)F)n1)S(C)(=O)=O", "test": "cell-free assay, competition with immobilised ligand", "conditions": "1 µM", "remaining binding": "72%"}
{"Structure (SMILES)": "O=C(Nc1c[nH]nc1C(=O)NC1CCNCC1)c1cc(F)cc(F)c1", "test": "binding, competition with immobilised ligand", "conditions": "1 µM", "remaining binding": "100%"}
{"Structure (SMILES)": "Nc1ncc2c(n1)-c1c([nH]c3ccc(C#CC4CC4)cc13)CCCC2", "test": "binding, competition with immobilised ligand", "conditions": "1 µM", "remaining binding": "82%"}
{"Structure (SMILES)": "CC(=O)Nc1c(C(C)=O)c(=O)n(C)c2nc(-c3ccc(Cl)cc3Cl)c(-c3ccc(Cl)cc3)cc12", "test": "cell-free assay, competition with immobilised ligand", "conditions": "1 µM", "remaining binding": "100%"}
